Kir21 block = inhibitors of mouse Kir2.1 inward-rectifier potassium channel. 0.85% of 310,000 active. AID 1672. HEK293-Kir2.1, FluxOR thallium flux fluorescence; stronger effect = lower value. B-score at 10 µM;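 active means fluorescence ratio B-score at or below minus 3 SD of library scores, with starting-brightness B-score within 2 SD, cut at about -4.2 in these data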;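 further: channel flux triggered by added potassium and thallium sulfate stimulus; B-score of peak minus minimum fluorescence over baseline after thallium stimulus; more negative B-score means stronger Kir2.1 block with less thallium influx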
KCNK9 block = inhibitors of human KCNK9 two-pore domain potassium channel; 1.2% of 310,000 active; AID 488922; B-score at 10 µM; HEK293 KCNK9, FluxOR thallium flux fluorescence; stronger effect = lower value; Q9NPC2;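 active means ratio B-score over 3 SD below the library mean, with starting fluorescence within 5 SD of its mean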;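 further: negative B-score means less thallium flux so channel inhibition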
Target sequence (Q9NPC2 whole entry, looked up, the tested form may be a part): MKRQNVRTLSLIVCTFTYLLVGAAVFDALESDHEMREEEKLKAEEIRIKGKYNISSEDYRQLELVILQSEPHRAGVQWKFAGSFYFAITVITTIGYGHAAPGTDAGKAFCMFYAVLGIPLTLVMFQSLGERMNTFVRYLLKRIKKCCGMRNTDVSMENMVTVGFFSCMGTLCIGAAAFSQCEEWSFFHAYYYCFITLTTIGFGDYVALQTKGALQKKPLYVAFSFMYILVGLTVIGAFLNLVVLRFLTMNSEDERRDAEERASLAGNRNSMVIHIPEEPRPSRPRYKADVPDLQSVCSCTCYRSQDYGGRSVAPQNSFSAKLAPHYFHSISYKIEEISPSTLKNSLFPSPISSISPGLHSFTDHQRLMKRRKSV
hERG rescue = shields human hERG channel from block by proarrhythmic agents. activation (rescue from dofetilide block), less the hit threshold, % at 10 µM. CHO-hERG, FluxOR thallium flux, dofetilide IC70 present. AID 1511. Q12809. 0.51% of 310,000 active;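 active means activation above the mean of controls blocked by dofetilide plus 5 SD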;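 further: thallium influx through hERG after potassium depolarization seen as dye fluorescence rise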
KCNQ1 act = potentiators or activators of human KCNQ1 potassium channel | AID 2648 | B-score at 10 µM | 0.35% of 310,000 active | P51787 | CHO-K1 KCNQ1, thallium flux FluxOR fluorescence; stronger effect = higher value;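 active means fluorescence ratio B-score, a plate-corrected score, at least three library SD, with initial intensity B-score within 5 SD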
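Doses: Single concentration per compound, DMSO matched to controls | Test system: KCNQ1-transfected CHO-K1 cells | Timing: 90 min dye loading and 20 min compound exposure, both at room temperature | Measured by: Kinetic FluxOR thallium fluorescence, 10-s 1-Hz baseline, 110-s post-stimulus read | Medium: Assay buffer with matched DMSO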
KCNK3 block = human KCNK3 channel inhibition, primary screen | B-score at 10 µM | 0.84% of 340,000 active | CHO-KCNK3 thallium flux, FluxOR fluorescence; stronger effect = lower value | O14649;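 active means B-score under library mean minus 4 SD, starting fluorescence ratio at most library mean plus 5 SD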;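 further: more negative B-score means stronger inhibition of thallium flux through KCNK3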
Target sequence (O14649 whole entry, looked up): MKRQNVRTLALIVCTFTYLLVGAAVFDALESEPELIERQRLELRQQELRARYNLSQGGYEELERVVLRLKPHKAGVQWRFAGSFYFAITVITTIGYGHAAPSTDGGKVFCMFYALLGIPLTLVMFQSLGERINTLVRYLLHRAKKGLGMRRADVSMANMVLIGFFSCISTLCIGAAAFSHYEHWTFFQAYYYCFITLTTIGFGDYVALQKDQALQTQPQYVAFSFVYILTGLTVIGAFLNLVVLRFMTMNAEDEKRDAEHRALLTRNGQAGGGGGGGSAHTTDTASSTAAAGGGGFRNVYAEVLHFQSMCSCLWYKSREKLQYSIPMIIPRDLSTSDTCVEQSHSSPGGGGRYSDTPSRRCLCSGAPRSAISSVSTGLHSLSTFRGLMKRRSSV
KCNQ1 block = inhibitors of human KCNQ1 potassium channel | P51787 | CHO-K1 KCNQ1, FluxOR thallium flux fluorescence; stronger effect = higher value | B-score at 10 µM | 1.3% of 310,000 active;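 active means compounds whose thallium flux B-score, printed positive for inhibition, exceeds three library SD while starting fluorescence stays within three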;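 further: channel opened by potassium depolarization with thallium stimulus after 20 min compound exposure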
KCNK9 block conf = human KCNK9 inhibitor confirmation; HEK293 KCNK9 cells, FluxOR thallium flux fluorescence; 43% of 4,900 active; shares compounds with KCNK9 block; inhibition, % at 10 µM;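 active means thallium signal inhibited by more than 5 SD of the compound-free buffer control wells, on both duplicate plates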
Kir21 sel = mouse Kir2.1 off-target activity of KCNK9 modulators; shares compounds with KCNK9 block; Kir2.1 cells, FluxOR thallium flux fluorescence; inhibition, % at 10 µM; 4% of 4,900 active;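 active means thallium signal drop more than 5 SD beyond the mean of the no-compound control wells, seen in both duplicate plates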;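 further: signal is fluorescence rise after thallium addition divided by baseline fluorescence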
KCNK9 uninduced = second check of KCNK9 modulator effects in non-induced HEK293 cells; shares compounds with KCNK9 block; FluxOR thallium flux; inhibition, % at 10 µM; 40% of 4,900 active; AID 492997;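 active means thallium signal drop beyond 5 SD of the untreated control mean, on both duplicate plates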
Each line names hits and unclear results; the compound was inactive in the other large screens (follow-up assays come after a bar, where shown). Compounds with a hit are over-represented: about 3.7% of the library has one in this group of screens.

CCC(C)N1CCC(Oc2ccc(C(=O)NCc3ccccn3)cc2)CC1 (stereo not given)	none
CCOc1ccc(OCCOC(=O)C2CCN(S(=O)(=O)c3ccc(C)c(C)c3)CC2)cc1	none | KCNK9 block conf inactive | Kir21 sel inactive | KCNK9 uninduced inactive
O=C(COC(=O)c1ccccc1NC(=O)C1CC1)c1ccc2c(c1)OCCO2	none (no result: KCNK3 block)
COc1ccc(CN(C(=O)Cn2nnc(-c3ccc(C)o3)n2)C(C(=O)NCC2CCCO2)c2ccco2)cc1 (stereo not given)	none
O=C(CC1CCC1)NC(c1ccccc1)c1ccccc1	none
COc1cccc(CN(C)C(=O)c2ccc(Oc3ccccc3)cc2)c1OC	none | KCNK9 block conf inactive | Kir21 sel inactive | KCNK9 uninduced inactive
COc1ccc(-c2cc3ncnc(Cl)c3s2)cc1	none
CC(C)C1C(=O)CC(c2ccccc2)NC1c1ccccc1 (stereo not given)	KCNK9 block -11 | KCNK9 block conf 40% | Kir21 sel inactive | KCNK9 uninduced inactive
Cc1cc(C)cc(-n2ccnc2SCC(=O)O)c1	none
O=C(c1ccc(Cl)cc1)C1CCCN(Cc2cccn2-c2ccccn2)C1 (stereo not given)	none | KCNK9 block conf inactive | Kir21 sel inactive | KCNK9 uninduced inactive
COc1ccc(NC(=O)O/N=C2/CCCc3ccc(OC)cc32)cc1	KCNK9 block -12 | KCNK9 block conf 66% | Kir21 sel 34% | KCNK9 uninduced 26%
CCNC(=O)c1ccc(C2SCC(=O)N2CCc2ccccc2)cc1 (stereo not given)	none
O=C(COc1cccnc1[N+](=O)[O-])Nc1cccc(S(=O)(=O)N2CCCCC2)c1	none
COc1ccc(NC(C)(C)c2nnnn2-c2c(C)cccc2C)cc1	none
CCc1ccc(S(=O)(=O)NCCc2csc(-c3ccccc3)n2)s1	Kir21 block -4.48, KCNK9 block -10.3 | KCNK9 block conf 49.5% | Kir21 sel 37.5% | KCNK9 uninduced 39.0%
Cc1cccc(NC(=O)C23CCC(C)(C2Br)C3(C)C)c1 (stereo not given)	none | KCNK9 block conf inactive | Kir21 sel inactive | KCNK9 uninduced inactive
Cc1ccc(C)c(COC(=O)CCN=C2NS(=O)(=O)c3ccccc32)c1	none
O=C(Nc1ccc(N2CCCC2)c(Cl)c1)c1ccccc1[N+](=O)[O-]	none
OCC1(Cc2ccc(Cl)cc2)CCN(Cc2ccc(F)c(F)c2)CC1	none
CC1SCC(NC(=O)c2ccccc2Cl)CS1 (stereo not given)	none
Nc1c(N(CCC2=CCCCC2)C(=O)c2ccccc2F)c(=O)[nH]c(=O)n1Cc1ccccc1	none (no result: Kir21 block, KCNK9 block, hERG rescue, KCNQ1 act, KCNQ1 block)
Cc1ccc(NC2CCCN(C(=O)c3cn4cccc(C)c4n3)C2)cc1C (stereo not given)	none | KCNK9 block conf inactive | Kir21 sel inactive | KCNK9 uninduced inactive
COC(=O)c1cc(C(=O)OCC(=O)c2ccc3c(c2)NC(=O)CO3)cc([N+](=O)[O-])c1	none (no result: Kir21 block, KCNK9 block, hERG rescue, KCNQ1 act, KCNQ1 block)
O=C(CN1CCCCC1)Nc1c2c(nc3ccccc13)N(c1ccccc1)CC2	none
Cc1ccc(/C=C2\SC(=S)N(c3c(C)n(C)n(-c4ccccc4)c3=O)C2=O)cc1	none | KCNK9 block conf inactive | Kir21 sel inactive | KCNK9 uninduced inactive
CCCN1CCN(C(=S)Nc2sc(CC)cc2C(=O)OC)CC1	none | KCNK9 block conf inactive | Kir21 sel inactive | KCNK9 uninduced inactive
Cc1ccc(SCC(=O)Nc2ccc(S(N)(=O)=O)cc2)cc1	none
CN(C)S(=O)(=O)c1cccc(C(=O)Nc2cc(S(=O)(=O)N3CCOCC3)ccc2N2CCCC2)c1	none (no result: Kir21 block, KCNK9 block, hERG rescue, KCNQ1 act, KCNQ1 block)
CCCCc1ncc(CN2CCN(Cc3ccc(C)cc3)C(CCO)C2)[nH]1 (stereo not given)	none
Cc1sc(NC(=O)c2ccc(OCC(C)C)cc2)c(C(N)=O)c1-c1ccc(Cl)cc1Cl	none
COc1ccc(S(=O)(=O)Nc2ccc3c(c2)C(=O)N([C@H](C)CO)C[C@H](C)[C@@H](CN(C)S(=O)(=O)c2cccs2)O3)cc1	none (no result: Kir21 block, KCNK9 block, hERG rescue, KCNQ1 act, KCNQ1 block)
COc1ccc(CNC(=O)/C(C#N)=C2\N=C(NC(=O)c3cccs3)c3ccccc32)cc1	none | KCNK9 block conf inactive | Kir21 sel inactive | KCNK9 uninduced inactive
C=CCN1C(=O)C2(C(C#N)=C(N)Oc3n[nH]c(CCC)c32)c2ccccc21 (stereo not given)	none
Cc1ccc(N=Cc2cc(Cc3ccccc3Cl)cc([N+](=O)[O-])c2O)c(O)c1	KCNK9 block -8.8 | KCNK9 block conf inactive | Kir21 sel inactive | KCNK9 uninduced 65%
CCCN1C(=O)/C(=C\C=C2/C=CN(CC)c3ccccc32)SC1=S	none
CCCCN(CC)C(=O)CSc1nc2ccccc2c(=O)n1CC1COc2ccccc2O1 (stereo not given)	none | KCNK9 block conf inactive | Kir21 sel inactive | KCNK9 uninduced inactive
COc1ccc(-c2cc(C(=O)N(C)Cc3cccc(OC)c3OC)c3ccccc3n2)cc1OC	none
Cc1cc(O)ccc1C1(c2ccc(O)cc2C)OC(=O)c2ccccc21	KCNK9 block -13 | KCNK9 block conf 44% | Kir21 sel inactive | KCNK9 uninduced inactive
Cc1onc(-c2ccc(Cl)cc2)c1-c1ccnn1S(=O)(=O)c1cccc(C(F)(F)F)c1	KCNK9 block -11 | KCNK9 block conf 55% | Kir21 sel inactive | KCNK9 uninduced 47%
O=C(Nc1cccn(Cc2c(Cl)cccc2Cl)c1=O)c1c(Cl)cccc1Cl	KCNK9 block -10 | KCNK9 block conf 54% | Kir21 sel inactive | KCNK9 uninduced inactive
CC(=O)Nc1ccccc1N(C)S(=O)(=O)c1ccc(C)cc1	KCNK9 block -8.27 | KCNK9 block conf inactive | Kir21 sel inactive | KCNK9 uninduced inactive
COc1ccc(S(=O)(=O)NCC(c2cccs2)N2CCc3ccccc3C2)cc1 (stereo not given)	none
CCOC(=O)C1CCN(C(=O)c2ccc(Oc3cc(Cl)cc(Cl)c3)o2)CC1	none | KCNK9 block conf inactive | Kir21 sel inactive | KCNK9 uninduced inactive
CCOC(=O)c1cnc2c(C)c(Cl)ccc2c1Nc1ccc(S(=O)(=O)Nc2ncccn2)cc1	none (no result: KCNK3 block)
C[C@@H]1CN([C@@H](C)CO)C(=O)c2cc(NS(=O)(=O)c3ccc(Cl)cc3)ccc2O[C@H]1CN(C)Cc1ccncc1	none (no result: Kir21 block, KCNK9 block, hERG rescue, KCNQ1 act, KCNQ1 block)
COc1cc(Br)c(CC(=O)NC2CC2)cc1OC	none
COCc1ccc(C(=O)N2CCCC(C(=O)c3ccc(SC)cc3)C2)o1 (stereo not given)	none | KCNK9 block conf inactive | Kir21 sel inactive | KCNK9 uninduced inactive

Screens deposited in PubChem by Johns Hopkins Ion Channel Center.
